Assay results as given in ChEMBL document CHEMBL5329160, “Design, synthesis, and mechanistic study of 2-piperazineone-bearing peptidomimetics as novel HIV capsid modulators” (RSC Med Chem, 2023).

Key:
[1] = test system: Human immunodeficiency virus 1; assay: Antiviral activity against HIV-1 infected in MT4 cells; type: functional, organism-based; conditions: Human immunodeficiency virus 1, MT4
[2] = test system: Human immunodeficiency virus 1; assay: Antiviral activity against HIV-1 IIIB infected in MT4 cells assessed as protection against virus induced cytotoxicity incubated for 5 days by MTT assay; type: functional, organism-based; conditions: Human immunodeficiency virus 1, IIIB, MT4, 120 h
[3] = test system: Human immunodeficiency virus 2; assay: Antiviral activity against HIV-2 ROD infected in MT4 cells assessed as protection against virus induced cytotoxicity and measured after 5 days by MTT spectrophotometric assay; type: functional, organism-based; conditions: Human immunodeficiency virus 2, ROD, MT4, 120 h
[4] = Cytotoxicity against human MT4 cells assessed as reduction in cell viability after 5 days by MTT assay; type: toxicity, cell-based; conditions: time 5 day
[5] = target: T1, Structural capsid protein (Human immunodeficiency virus 1, UniProt Q76129); assay: Binding affinity to HIV-1 NL4-3 monomeric capsid protein by SPR analysis
T1 sequence (Q76129 whole entry): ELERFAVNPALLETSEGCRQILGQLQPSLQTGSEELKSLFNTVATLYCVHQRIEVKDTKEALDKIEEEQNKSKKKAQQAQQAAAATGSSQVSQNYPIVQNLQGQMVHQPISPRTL
Outline: (§1)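 SPR binding isotherms averaged over 3 replicates, with error bars as SD.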

[6] = target: T1, Structural capsid protein; assay: Binding affinity to HIV-1 NL4-3 hexameric capsid protein by SPR analysis; outline: as §1
[7] = target: Structural capsid protein (Human immunodeficiency virus 1) (UniProt Q76129); assay: Ratio of Kd for HIV-1 NL4-3 monomeric capsid protein to Kd for HIV-1 NL4-3 hexameric capsid protein
Chain of Structural capsid protein (Human immunodeficiency virus 1) (Q76129 as listed by the source): as the sequence (Q76129 whole entry) above

[8] = target: Structural capsid protein (Human immunodeficiency virus 1) (UniProt Q76129); assay: Binding affinity to HIV-1 NL4-3 hexameric capsid protein assessed as Koff by SPR analysis; conditions: filed as modulator
[9] = test system: Human immunodeficiency virus 1; assay: Antiviral activity against early stage HIV-1 infected in U87.CD4.CXCR4 cells assessed as viral infection at 1 uM preincubated with virus followed by cell addition and measured after 48 hrs by luciferase based luminometer assay (reference value: 100 +/- 8.4 %); type: functional
[10] = test system: Human immunodeficiency virus 1; assay: Antiviral activity against late stage HIV-1 infected in U87.CD4.CXCR4 cells assessed as viral infection at 1 uM preincubated with virus for 48 hrs followed by cell addition and measured after 48 hrs by luciferase based luminometer assay (reference value: 100 +/- 11 %); type: functional; conditions: time 96 hrs
[11] = Metabolic stability in human liver microsomes assessed as remaining compound at 1 uM after 60 mins in presence of NADPH; type: ADME, Microsome; conditions: read-out: Stability
Outline: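 Human liver microsomes at 0.5 mg protein/mL in 100 mM potassium phosphate, compound at 1 µM final (0.99% ACN, 0.01% DMSO). After 10 min pre-warming of the microsomes at 37°C, NADPH (1 mM final, in 10 mM MgCl2) was added. Incubated at 37°C with shaking, sampled at 0, 5, 15, 30, 45 and 60 min into cold ACN with internal standards. LC-MS/MS analysis; T1/2 and CLint(mic) (µL/min/mg) from first-order kinetics.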

[12] = Metabolic stability in human liver assessed as intrinsic clearance at 1 uM preincubated for 10 mins followed by NADPH addition and measured after 60 mins; conditions: read-out: CLH
[13] = Selectivity index, ratio of CC50 for human MT4 cells to EC50 for HIV-1 IIIB infected in human MT4 cells; type: toxicity, cell-based; conditions: read-out: Ratio CC50/EC50
[14] = Selectivity index, ratio of CC50 for human MT4 cells to EC50 for HIV-2 ROD infected in human MT4 cells; type: toxicity, cell-based; conditions: read-out: Ratio CC50/EC50
[15] = test system: Human immunodeficiency virus 1; assay: Antiviral activity against early stage HIV-1 infected in U87.CD4.CXCR4 cells assessed as viral infection at 60 uM preincubated with virus followed by cell addition and measured after 48 hrs by luciferase based luminometer assay (reference value: 100 +/- 8.4 %); type: functional
[16] = test system: Human immunodeficiency virus 1; assay: Antiviral activity against late stage HIV-1 infected in U87.CD4.CXCR4 cells assessed as viral infection at 60 uM preincubated with virus for 48 hrs followed by cell addition and measured after 48 hrs by luciferase based luminometer assay (reference value: 100 +/- 11 %); type: functional; conditions: time 96 hrs
[17] = Metabolic stability in human liver microsomes assessed as remaining compound at 1 uM after 60 mins in absence of NADPH; type: ADME, Microsome; conditions: read-out: Stability
Outline: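 No-cofactor control: human liver microsomes at 0.5 mg protein/mL in 100 mM phosphate buffer with compound at 1 µM, buffer added in place of NADPH. Incubated 60 min at 37°C with shaking, then quenched with cold ACN containing tolbutamide and labetalol internal standards. Centrifuged, supernatant diluted in water, analysed by LC-MS/MS.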

[18] = Metabolic stability in human microsomes assessed as intrinsic clearance at 1 uM preincubated for 60 mins followed by NADPH addition and measured after 60 mins; type: ADME, Microsome; conditions: time 120 min, read-out: CLH

| SMILES | EC50 [1] [µM] | EC50 [2] [µM] | EC50 [3] [µM] | CC50 at 120 h [4] [µM] | Kd [5] [µM] | Kd [6] [µM] | Ratio [7] | K [8] [s⁻¹] | Activity [9] [%] | Activity [10] [%] | remaining at 1 h, 1 µM [11] [%] | CLint scaled at 1 µM [12] [mL/min/kg] | selectivity ratio [13] | selectivity ratio [14] | Activity [15] [%] | Activity [16] [%] | remaining at 1 h, 1 µM [17] [%] | microsomal CLint at 1 µM [18] [µL/min/mg] |
| --- | --- | --- | --- | --- | --- | --- | --- | --- | --- | --- | --- | --- | --- | --- | --- | --- | --- | --- |
| CC(C)(C#Cc1ccc(-c2ccc(Cl)c3c(NS(C)(=O)=O)nn(CC(F)(F)F)c23)c([C@H](Cc2cc(F)cc(F)c2)NC(=O)Cn2nc(C(F)(F)F)c3c2C(F)(F)[C@@H]2C[C@H]32)n1)S(C)(=O)=O | 0.000105 | – | – | – | – | – | – | – | – | – | – | – | – | – | – | – | – | – |
| Cc1[nH]c2ccccc2c1CC(=O)[C@@H](Cc1ccccc1)C(=O)N(C)c1ccccc1 | – | 0.75 | 4.2 | 32 | 3.4 | 0.16 | 21.4 | 0.018 | -0.12 | 150 | 0 | 2.6 | – | – | – | – | – | – |
| COc1ccc(N(C)C(=O)[C@H](Cc2cc(F)cc(F)c2)NC(=O)CN2CCN(C(=O)c3ccccc3[N+](=O)[O-])CC2=O)cc1 | – | 6 | 6.3 | 160 | 13 | 5.2 | 2.5 | 0.25 | – | – | 0.23 | 3.3 | 27 | 25 | 8.1 | 10 | 96 | – |
| C[C@]12CC[C@H]3[C@@H](CCC4=CC(=O)CC[C@@]43C)[C@@H]1CC[C@@H]2O [TESTOSTERONE] | – | – | – | – | – | – | – | – | – | – | – | 74 | – | – | – | – | – | 83 |
